Results as given in ChEMBL document CHEMBL1687841, “Molecular analysis of antimicrobial resistance mechanisms in Neisseria gonorrhoeae isolates from Ontario, Canada” (2011).
≈ marks a conversion by molar mass, not a printed value.

Columns and labels:
Neisseria gonorrhoeae [1] = experiment: microbe, parasite or virus in culture; conditions: 24 h
Neisseria gonorrhoeae [2] = experiment: Antimicrobial activity against Neisseria gonorrhoeae clinical isolates harboring PBP1 L421P mutant gene, PBP2 XXXVII pattern, deletion of nucleotide A from […] promoter, MtrR G45D mutant MAST 299 after 24 hrs by agar dilution method; assay type: functional
Outline: (§1)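 Ontario clinical isolates grown on GC agar plus 1% defined growth supplement, 37°C, 5% CO2, 20 to 24 h, subcultured twice before testing. MICs by agar dilution per CLSI guidelines. QC strains: ATCC 49226 and 2008 WHO panel strains F, G, K, L, N, O, P. Genotypes deduced by PCR and sequencing of ponA, penA, porB, mtrR and its promoter.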

Neisseria gonorrhoeae [3] = experiment: Antimicrobial activity against Neisseria gonorrhoeae clinical isolates harboring porB G120K, A121D mutant gene, PBP1 L421P mutant gene, PBP2 XXXVIII pattern, deletion of nucleotide A from […] promoter, MAST 3563 after 24 hrs by agar dilution method; assay type: functional
Outline: as §1

Neisseria gonorrhoeae [4] = experiment: Antimicrobial activity against Neisseria gonorrhoeae clinical isolates harboring PBP2 XXXVIII pattern, deletion of nucleotide A from […] promoter, MAST 3553 after 24 hrs by agar dilution method; assay type: functional
Outline: as §1

Neisseria gonorrhoeae [5] = experiment: Antimicrobial activity against Neisseria gonorrhoeae clinical isolates harboring PBP2 XXXV pattern, deletion of nucleotide A from […] promoter, MAST 546 after 24 hrs by agar dilution method; assay type: functional
Outline: as §1

Neisseria gonorrhoeae [6] = experiment: Antimicrobial activity against Neisseria gonorrhoeae clinical isolates harboring porB G120K, A121D mutant gene, PBP1 L421P mutant gene, PBP2 XXXVIII pattern, deletion of nucleotide A from […] promoter, MAST 3570 after 24 hrs by agar dilution method; assay type: functional
Outline: as §1

Neisseria gonorrhoeae [7] = experiment: Antimicrobial activity against Neisseria gonorrhoeae clinical isolates harboring porB A121S mutant gene, PBP1 L421P mutant gene, PBP2 XXXVIII pattern, deletion of nucleotide A from […] promoter, MAST 3116 after 24 hrs by agar dilution method; assay type: functional
Outline: as §1

Neisseria gonorrhoeae [8] = experiment: Antimicrobial activity against Neisseria gonorrhoeae clinical isolates harboring porB G120K, A121D mutant gene, PBP2 XXXVI pattern, deletion of nucleotide A from […] promoter, MAST 3596 after 24 hrs by agar dilution method; assay type: functional
Outline: as §1

Neisseria gonorrhoeae [9] = experiment: Antimicrobial activity against Neisseria gonorrhoeae clinical isolates after 24 hrs by agar dilution method; assay type: functional
Neisseria gonorrhoeae [10] = experiment: Antimicrobial activity against Neisseria gonorrhoeae clinical isolates harboring porB G120K, A121D mutant gene, PBP1 L421P mutant gene, PBP2 XXXVIII pattern, insertion of nucleotide T from […] promoter, MAST 3158 after 24 hrs by agar dilution method; assay type: functional
Outline: as §1

Neisseria gonorrhoeae [11] = experiment: Antimicrobial activity against Neisseria gonorrhoeae clinical isolates harboring porB G120K, A121D mutant gene, PBP1 L421P mutant gene, PBP2 XXXIV pattern, deletion of nucleotide A from […] promoter, MAST 225 after 24 hrs by agar dilution method; assay type: functional
Outline: as §1

Neisseria gonorrhoeae [12] = experiment: Antimicrobial activity against Neisseria gonorrhoeae clinical isolates assessed as percent susceptible isolates after 24 hrs by agar dilution method; assay type: functional
Neisseria gonorrhoeae [13] = experiment: Antimicrobial activity against Neisseria gonorrhoeae clinical isolates assessed as percent resistant isolates after 24 hrs by agar dilution method; assay type: functional
Neisseria gonorrhoeae [14] = experiment: Antimicrobial activity against Neisseria gonorrhoeae clinical isolates harboring porB G120K, A121D mutant gene, PBP2 XXXVIII pattern, deletion of nucleotide A from […] promoter, MAST 3158 after 24 hrs by agar dilution method; assay type: functional
Outline: as §1

Neisseria gonorrhoeae [15] = experiment: Antimicrobial activity against Neisseria gonorrhoeae clinical isolates harboring porB G120K, A121D mutant gene, PBP1 L421P mutant gene, PBP2 XXXVIII pattern, deletion of nucleotide A from […] promoter, MAST 3158 after 24 hrs by agar dilution method; assay type: functional
Outline: as §1

Neisseria gonorrhoeae [16] = experiment: Antimicrobial activity against Neisseria gonorrhoeae clinical isolates harboring PBP2 XXXIV pattern, MAST 51 after 24 hrs by agar dilution method; assay type: functional
Outline: as §1

Compound CC[C@H]1OC(=O)[C@H](C)[C@@H](O[C@H]2C[C@@](C)(OC)[C@@H](O)[C@H](C)O2)[C@H](C)[C@@H](O[C@@H]2O[C@H](C)C[C@H](N(C)C)[C@H]2O)[C@](C)(O)C[C@@H](C)CN(C)[C@H](C)[C@@H](O)[C@]1(C)O [AZITHROMYCIN] has an MIC (Neisseria gonorrhoeae [1]) of 0.25 mg/L (≈ 0.334 µM).
C=CC1=C(C(=O)O)N2C(=O)[C@@H](NC(=O)/C(=N\OCC(=O)O)c3csc(N)n3)[C@H]2SC1 [CEFIXIME] was tested, and the MIC (Neisseria gonorrhoeae [2]) was 0.25 mg/L (≈ 0.551 µM), the MIC (Neisseria gonorrhoeae [3]) was 0.125 mg/L (≈ 0.276 µM) and the MIC (Neisseria gonorrhoeae [4]) was 0.125 mg/L (≈ 0.276 µM). For the same compound, the MIC (Neisseria gonorrhoeae [5]) was 0.125 mg/L (≈ 0.276 µM), the MIC (Neisseria gonorrhoeae [6]) was 0.125 mg/L (≈ 0.276 µM) and the MIC (Neisseria gonorrhoeae [7]) was 0.125 mg/L (≈ 0.276 µM). For the same compound, the MIC (Neisseria gonorrhoeae [8]) was 0.125 mg/L (≈ 0.276 µM), the MIC50 (Neisseria gonorrhoeae [9]) was no more than 0.03 mg/L and the MIC90 (Neisseria gonorrhoeae [9]) was no more than 0.03 mg/L. It also gave an MIC (Neisseria gonorrhoeae [10]) of 0.125 mg/L (≈ 0.276 µM), an MIC (Neisseria gonorrhoeae [11]) of 0.25 mg/L (≈ 0.551 µM) and an Activity (Neisseria gonorrhoeae [12]) of 100%. For the same compound, the Activity (Neisseria gonorrhoeae [13]) was 0%, the MIC (Neisseria gonorrhoeae [14]) was 0.25 mg/L (≈ 0.551 µM) and the MIC (Neisseria gonorrhoeae [15]) was 0.125 mg/L (≈ 0.276 µM). The MIC (Neisseria gonorrhoeae [16]) was 0.125 mg/L (≈ 0.276 µM).
Compound CO/N=C(\C(=O)N[C@@H]1C(=O)N2C(C(=O)O)=C(CSc3nc(=O)c(O)nn3C)CS[C@H]12)c1csc(N)n1 [CEFTRIAXONE] has an MIC (Neisseria gonorrhoeae [2]) of 0.125 mg/L (≈ 0.225 µM), an MIC (Neisseria gonorrhoeae [3]) of 0.063 mg/L (≈ 0.114 µM) and an MIC (Neisseria gonorrhoeae [4]) of 0.032 mg/L (≈ 0.0577 µM). It also gave an MIC (Neisseria gonorrhoeae [5]) of 0.125 mg/L (≈ 0.225 µM), an MIC (Neisseria gonorrhoeae [6]) of 0.063 mg/L (≈ 0.114 µM) and an MIC (Neisseria gonorrhoeae [7]) of 0.063 mg/L (≈ 0.114 µM). For the same compound, the MIC (Neisseria gonorrhoeae [8]) was 0.125 mg/L (≈ 0.225 µM), the MIC50 (Neisseria gonorrhoeae [9]) was no more than 0.03 mg/L and the MIC90 (Neisseria gonorrhoeae [9]) was no more than 0.06 mg/L. The MIC (Neisseria gonorrhoeae [10]) was 0.063 mg/L (≈ 0.114 µM), the MIC (Neisseria gonorrhoeae [11]) was 0.125 mg/L (≈ 0.225 µM) and the Activity (Neisseria gonorrhoeae [12]) was 100%. It also gave an Activity (Neisseria gonorrhoeae [13]) of 0%, an MIC (Neisseria gonorrhoeae [14]) of 0.125 mg/L (≈ 0.225 µM) and an MIC (Neisseria gonorrhoeae [15]) of 0.063 mg/L (≈ 0.114 µM). For the same compound, the MIC (Neisseria gonorrhoeae [16]) was 0.063 mg/L (≈ 0.114 µM).
CC[C@H]1OC(=O)[C@H](C)[C@@H](O[C@H]2C[C@@](C)(OC)[C@@H](O)[C@H](C)O2)[C@H](C)[C@@H](O[C@@H]2O[C@H](C)C[C@H](N(C)C)[C@H]2O)[C@](C)(O)C[C@@H](C)C(=O)[C@H](C)[C@@H](O)[C@]1(C)O [ERYTHROMYCIN] was tested, and the MIC (Neisseria gonorrhoeae [9]) was no more than 1 mg/L, the MIC50 (Neisseria gonorrhoeae [9]) was no more than 1 mg/L and the MIC90 (Neisseria gonorrhoeae [9]) was 2 mg/L (≈ 2.73 µM). The Activity (Neisseria gonorrhoeae [12]) was 77.2% and the Activity (Neisseria gonorrhoeae [13]) was 22.8%.
CC1(C)S[C@@H]2[C@H](NC(=O)Cc3ccccc3)C(=O)N2[C@H]1C(=O)O [PENICILLIN G] gave an MIC (Neisseria gonorrhoeae [2]) of 2 mg/L (≈ 5.98 µM), an MIC (Neisseria gonorrhoeae [3]) of 1 mg/L (≈ 2.99 µM) and an MIC (Neisseria gonorrhoeae [4]) of 0.5 mg/L (≈ 1.5 µM). For the same compound, the MIC (Neisseria gonorrhoeae [5]) was 1 mg/L (≈ 2.99 µM), the MIC (Neisseria gonorrhoeae [6]) was 2 mg/L (≈ 5.98 µM) and the MIC (Neisseria gonorrhoeae [7]) was 2 mg/L (≈ 5.98 µM). It also gave an MIC (Neisseria gonorrhoeae [8]) of 0.5 mg/L (≈ 1.5 µM), an MIC50 (Neisseria gonorrhoeae [9]) of 0.25 mg/L (≈ 0.748 µM) and an MIC90 (Neisseria gonorrhoeae [9]) of 2 mg/L (≈ 5.98 µM). It also gave an MIC (Neisseria gonorrhoeae [10]) of 1 mg/L (≈ 2.99 µM), an MIC (Neisseria gonorrhoeae [11]) of 2 mg/L (≈ 5.98 µM) and an Activity (Neisseria gonorrhoeae [12]) of 10.7%. It also gave an Activity (Neisseria gonorrhoeae [13]) of 12.1%, an MIC (Neisseria gonorrhoeae [14]) of 1 mg/L (≈ 2.99 µM) and an MIC (Neisseria gonorrhoeae [15]) of 1 mg/L (≈ 2.99 µM). The MIC (Neisseria gonorrhoeae [16]) was 1 mg/L (≈ 2.99 µM).
For CN[C@@H]1[C@H](O)[C@H](NC)[C@H]2O[C@@]3(O)C(=O)C[C@@H](C)O[C@H]3O[C@@H]2[C@H]1O [SPECTINOMYCIN], the MIC50 (Neisseria gonorrhoeae [9]) was no more than 32 mg/L, the MIC90 (Neisseria gonorrhoeae [9]) was no more than 32 mg/L and the Activity (Neisseria gonorrhoeae [12]) was 100%. The Activity (Neisseria gonorrhoeae [13]) was 0%.
Work on CN(C)[C@@H]1C(O)=C(C(N)=O)C(=O)[C@@]2(O)C(O)=C3C(=O)c4c(O)cccc4[C@@](C)(O)[C@H]3C[C@@H]12 [TETRACYCLINE] yielded an MIC50 (Neisseria gonorrhoeae [9]) of 0.5 mg/L (≈ 1.13 µM), an MIC90 (Neisseria gonorrhoeae [9]) of 2 mg/L (≈ 4.5 µM) and an Activity (Neisseria gonorrhoeae [12]) of 27.5%. It also gave an Activity (Neisseria gonorrhoeae [13]) of 25.5%.
